PMC10842602 (Bioorganic & medicinal chemistry, 2023)

Target: T1, WT human SLACK (Homo sapiens, UniProt Q5JUK3)
T1 sequence (Q5JUK3 1-1235 isoform Q5JUK3-3): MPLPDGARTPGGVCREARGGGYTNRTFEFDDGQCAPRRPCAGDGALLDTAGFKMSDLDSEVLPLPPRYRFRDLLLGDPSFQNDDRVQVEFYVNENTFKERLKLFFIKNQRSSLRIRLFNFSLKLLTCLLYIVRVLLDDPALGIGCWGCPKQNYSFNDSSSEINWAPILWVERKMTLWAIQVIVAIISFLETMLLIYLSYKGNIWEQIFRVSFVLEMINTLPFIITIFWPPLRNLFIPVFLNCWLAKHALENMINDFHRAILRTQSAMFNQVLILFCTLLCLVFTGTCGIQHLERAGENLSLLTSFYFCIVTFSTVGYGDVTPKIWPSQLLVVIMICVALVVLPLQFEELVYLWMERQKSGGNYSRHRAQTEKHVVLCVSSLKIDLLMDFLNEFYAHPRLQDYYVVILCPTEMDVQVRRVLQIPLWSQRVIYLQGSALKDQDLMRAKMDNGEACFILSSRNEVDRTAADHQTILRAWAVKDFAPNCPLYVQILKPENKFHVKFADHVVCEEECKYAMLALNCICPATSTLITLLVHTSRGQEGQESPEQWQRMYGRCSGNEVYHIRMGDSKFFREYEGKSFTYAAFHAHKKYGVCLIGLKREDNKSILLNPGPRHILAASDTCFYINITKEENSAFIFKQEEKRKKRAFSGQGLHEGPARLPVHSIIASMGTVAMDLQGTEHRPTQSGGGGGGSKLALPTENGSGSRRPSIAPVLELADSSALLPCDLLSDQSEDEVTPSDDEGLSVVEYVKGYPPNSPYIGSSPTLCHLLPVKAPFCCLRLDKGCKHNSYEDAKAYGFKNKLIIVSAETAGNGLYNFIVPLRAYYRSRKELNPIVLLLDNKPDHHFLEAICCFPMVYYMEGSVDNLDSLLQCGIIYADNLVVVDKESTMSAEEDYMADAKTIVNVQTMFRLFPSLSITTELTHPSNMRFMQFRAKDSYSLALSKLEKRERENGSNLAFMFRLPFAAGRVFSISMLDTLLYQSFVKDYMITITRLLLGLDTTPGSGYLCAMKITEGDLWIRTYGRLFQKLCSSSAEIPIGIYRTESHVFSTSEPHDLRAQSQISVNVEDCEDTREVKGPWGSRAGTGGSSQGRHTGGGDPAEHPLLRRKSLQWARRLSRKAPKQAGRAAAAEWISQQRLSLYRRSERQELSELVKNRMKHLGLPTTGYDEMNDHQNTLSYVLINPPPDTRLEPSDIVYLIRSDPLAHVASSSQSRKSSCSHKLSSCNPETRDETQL
Experiment: Tl+ flux assay in HEK-293 cells stably expressing WT human SLACK
Type: cell-based
Settings: for IC50 / EC50: CRC; for Mode: Tl+ flux, HEK-293 cells expressing WT SLACK
Procedure, shortened: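 Stably transfected HEK-293 cells expressing wild-type human SLACK; thallium flux read-out. IC50 or EC50 taken from concentration-response curves, and each compound classed as inhibitor, activator or not active. Efficacy is the response amplitude at 30 μM test compound, as a percentage of the maximum response to a reference SLACK inhibitor (for inhibitors) or loxapine (for activators).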

[1] = IC50 for compounds of mode Inh (also cells printed Inactive)

Structure (SMILES) | IC50 / EC50 (EC50 for compounds of mode Act) [µM] | IC50 / EC50 [1] | Mode
CCOc1ccccc1S(=O)(=O)N1CC(c2nc(-c3ccccc3OC)no2)C1 [Compound 53, 5-(1-((2-Ethoxyphenyl)sulfonyl)azetidin-3-yl)-3-(2-methoxyphenyl)-1,2,4-oxadiazole] | >10 | – | –
CCOc1ccccc1S(=O)(=O)N1CC(c2nc(-c3cccc(OC)c3)no2)C1 [Compound 54, 5-(1-((2-Ethoxyphenyl)sulfonyl)azetidin-3-yl)-3-(3-methoxyphenyl)-1,2,4-oxadiazole] | >10 | – | –
CCOc1ccccc1S(=O)(=O)N1CC(c2nc(-c3nccs3)no2)C1 [Compound 61, 5-(1-((2-Ethoxyphenyl)sulfonyl)azetidin-3-yl)-3-(thiazol-2-yl)-1,2,4-oxadiazole] | – | Inactive | Inactive
CCOc1ccccc1S(=O)(=O)N1CC(c2nc(-c3ccco3)no2)C1 [Compound 63, 5-(1-((2-Ethoxyphenyl)sulfonyl)azetidin-3-yl)-3-(furan-2-yl)-1,2,4-oxadiazole] | – | >10 µM | –
CCOc1ccccc1S(=O)(=O)N1CC(c2nc(-c3ccccn3)no2)C1 [Compound 64, 5-(1-((2-Ethoxyphenyl)sulfonyl)azetidin-3-yl)-3-(pyridin-2-yl)-1,2,4-oxadiazole] | – | Inactive | Inactive
CCOc1ccccc1S(=O)(=O)N1CC(c2nc(-c3cccnc3)no2)C1 [Compound 65, 5-(1-((2-Ethoxyphenyl)sulfonyl)azetidin-3-yl)-3-(pyridin-3-yl)-1,2,4-oxadiazole] | – | Inactive | Inactive
CCOc1ccccc1S(=O)(=O)N1CC(c2nc(-c3ccncc3)no2)C1 [Compound 66, 5-(1-((2-Ethoxyphenyl)sulfonyl)azetidin-3-yl)-3-(pyridin-4-yl)-1,2,4-oxadiazole] | – | Inactive | Inactive
CCOc1ccccc1S(=O)(=O)N1CC(c2nc(-c3ccc(F)cn3)no2)C1 [Compound 67, 5-(1-((2-Ethoxyphenyl)sulfonyl)azetidin-3-yl)-3-(5-fluoropyridin-2-yl)-1,2,4-oxadiazole] | – | Inactive | Inactive
CCOc1ccccc1S(=O)(=O)N1CC(c2nc(-c3ncccn3)no2)C1 [Compound 68, 5-(1-((2-Ethoxyphenyl)sulfonyl)azetidin-3-yl)-3-(pyrimidin-2-yl)-1,2,4-oxadiazole] | – | Inactive | Inactive
CCOc1ccccc1S(=O)(=O)N1CC(C)(c2nc(-c3ccc(F)cc3)no2)C1 [Compound 69] | 4.0 | – | –
CCOc1ccccc1S(=O)(=O)N1CC(F)(c2nc(-c3ccc(F)cc3)no2)C1 [Compound 70] | – | 9.2 µM | –
CCOc1ccccc1S(=O)(=O)C1CN(c2nc(-c3ccc(F)cc3)no2)C1 [Compound 71] | – | >10 µM | –
CCOc1ccccc1S(=O)(=O)[C@H]1C[C@@H](c2nc(-c3ccc(F)cc3)no2)C1 [Compound 73a] | – | Inactive | Inactive
CCOc1ccccc1S(=O)(=O)[C@H]1C[C@H](c2nc(-c3ccc(F)cc3)no2)C1 [Compound 73b] | – | >10 µM | –
CCOc1ccccc1S(=O)(=O)N1CC[C@@H](c2nc(-c3ccc(F)cc3)no2)C1 [Compound 74] | – | >10 µM | –
CCOc1ccccc1S(=O)(=O)N1CC[C@H](c2nc(-c3ccc(F)cc3)no2)C1 [Compound 75] | – | >10 µM | –
CCOc1ccccc1S(=O)(=O)c1ccc(-c2nc(-c3ccc(F)cc3)no2)cc1 [Compound 77] | – | Inactive | Inactive
CCOc1ccccc1S(=O)(=O)N1CC(c2nnc(-c3ccc(F)cc3)o2)C1 [Compound 81] | >10 | – | –
